Measured values as given in ChEMBL document CHEMBL1154235, “Rational design and semisynthesis of betulinic acid analogues as potent topoisomerase inhibitors” (J Nat Prod, 2009).
Calls of active or inactive are those of the source. The calls are words filed in the database; no cut-off is given here.

Tests used:
Malme-3M = assay: Cytotoxicity against human MALME-3M cells assessed as cell growth at 10 uM; format: functional; settings: read-out: Activity
Summary of the method: (§1)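 Single-dose screen at 10 µM against the 60 human cell line panel, run by the NCI Developmental Therapeutics Program and scored as cell growth.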

HCT-15 = assay: Cytotoxicity against human HCT15 cells assessed as cell growth at 10 uM; format: functional; settings: read-out: Activity; summary of the method: as §1
TK-10 = assay: Cytotoxicity against human TK10 cells assessed as cell growth at 10 uM; format: functional; settings: read-out: Activity
NCI-H460 = assay: Cytotoxicity against human NCI-H460 cells assessed as cell growth at 10 uM; format: functional; settings: read-out: Activity; summary of the method: as §1
SF-539 = assay: Cytotoxicity against human SF539 cells assessed as cell growth at 10 uM; format: functional; settings: read-out: Activity; summary of the method: as §1
A498 = assay: Cytotoxicity against human A498 cells assessed as cell growth at 10 uM; format: functional; settings: read-out: Activity; summary of the method: as §1
786-0 = assay: Cytotoxicity against human 786-0 cells assessed as cell growth at 10 uM; format: functional; settings: read-out: Activity; summary of the method: as §1
A549 = assay: Cytotoxicity against human A549 cells assessed as cell growth at 10 uM; format: functional; settings: read-out: Activity; summary of the method: as §1
HL-60(TB) = assay: Cytotoxicity against human HL-60(TB) cells assessed as cell growth at 10 uM; format: functional; settings: read-out: Activity
Summary of the method: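 Single-dose screen run externally by the NCI Developmental Therapeutics Program across its 60 human tumour cell line panel. Compound tested at 10 µM.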

EKVX = assay: Cytotoxicity against human EKVX cells assessed as cell growth at 10 uM; format: functional; settings: read-out: Activity; summary of the method: as §1
KM12 = assay: Cytotoxicity against human KM12 cells assessed as cell growth at 10 uM; format: functional; settings: read-out: Activity; summary of the method: as §1
CAKI-1 = assay: Cytotoxicity against human Caki1 cells assessed as cell growth at 10 uM; format: functional; settings: read-out: Activity; summary of the method: as §1
HT-29 = assay: Cytotoxicity against human HT-29 cells assessed as cell growth at 10 uM; format: functional; settings: read-out: Activity; summary of the method: as §1
MCF7 = assay: Cytotoxicity against human MCF7 cells assessed as cell growth at 10 uM; format: functional; settings: read-out: Activity; summary of the method: as §1
ACHN = assay: Cytotoxicity against human ACHN cells assessed as cell growth at 10 uM; format: functional; settings: read-out: Activity; summary of the method: as §1
NCI/ADR-RES = assay: Cytotoxicity against human NCI/ADR-RES cells assessed as cell growth at 10 uM; format: functional; settings: read-out: Activity; summary of the method: as §1
MDA-MB-468 = assay: Cytotoxicity against human MDA-MB-468 cells assessed as cell growth at 10 uM; format: functional; settings: read-out: Activity; summary of the method: as §1
UACC-62 = assay: Cytotoxicity against human UACC62 cells assessed as cell growth at 10 uM; format: functional; settings: read-out: Activity
LOX IMVI = assay: Cytotoxicity against human LOXIMVI cells assessed as cell growth at 10 uM; format: functional; settings: read-out: Activity; summary of the method: as §1
[1] = molecular target: T1, DNA topoisomerase 1 (Homo sapiens) (UniProt P11387); assay: Inhibition of topoisomerase 1 catalytic activity assessed as relaxation of supercoiled plasmid DNA at 100 uM after 30 mins by agarose gel electrophoresis
T1 sequence (whole entry): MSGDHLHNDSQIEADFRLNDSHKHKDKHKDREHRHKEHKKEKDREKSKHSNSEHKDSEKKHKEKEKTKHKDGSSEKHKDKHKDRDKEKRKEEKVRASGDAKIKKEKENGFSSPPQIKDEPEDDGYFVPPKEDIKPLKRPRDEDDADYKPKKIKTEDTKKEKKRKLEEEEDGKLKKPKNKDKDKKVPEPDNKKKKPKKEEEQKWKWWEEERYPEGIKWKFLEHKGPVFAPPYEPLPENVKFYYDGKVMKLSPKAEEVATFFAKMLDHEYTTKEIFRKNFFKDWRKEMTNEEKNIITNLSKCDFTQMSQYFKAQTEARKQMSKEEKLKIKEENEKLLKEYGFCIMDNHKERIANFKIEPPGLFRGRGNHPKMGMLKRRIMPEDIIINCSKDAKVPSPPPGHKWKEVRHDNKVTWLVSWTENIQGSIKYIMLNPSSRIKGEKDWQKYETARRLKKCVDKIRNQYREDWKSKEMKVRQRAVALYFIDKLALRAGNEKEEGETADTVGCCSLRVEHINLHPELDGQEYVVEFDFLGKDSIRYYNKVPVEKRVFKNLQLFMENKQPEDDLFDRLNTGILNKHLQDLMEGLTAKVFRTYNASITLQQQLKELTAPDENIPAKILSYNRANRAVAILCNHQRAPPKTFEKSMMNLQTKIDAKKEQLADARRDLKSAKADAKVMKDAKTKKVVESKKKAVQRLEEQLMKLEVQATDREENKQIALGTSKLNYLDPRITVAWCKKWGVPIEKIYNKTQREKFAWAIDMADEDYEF
Summary of the method: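 Compound at 100 µM final with topoisomerase I (2U), 37 °C 30 min. Stopped with 1% SDS, proteinase K digestion, 1% agarose TAE gel, ethidium bromide stain, imaging quantitation. Scored 0 to 3+ against camptothecin.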

UO-31 = assay: Cytotoxicity against human UO31 cells assessed as cell growth at 10 uM; format: functional; settings: read-out: Activity
SNB-75 = assay: Cytotoxicity against human SNB75 cells assessed as cell growth at 10 uM; format: functional; settings: read-out: Activity

Compound: C=C(C)[C@@H]1CC[C@]2(C(O)=S)CC[C@]3(C)[C@H](CC[C@@H]4[C@@]5(C)CC[C@H](O)C(C)(C)[C@@H]5CC[C@]43C)[C@@H]12
- growth at 10 µM (Malme-3M): 102%
- growth at 10 µM (HCT-15): 104%
- growth at 10 µM (TK-10): 94.2%
- growth at 10 µM (NCI-H460): 109%
- growth at 10 µM (SF-539): 111%
- growth at 10 µM (A498): 129%
- growth at 10 µM (786-0): 93.8%
- growth at 10 µM (A549): 93%
- growth at 10 µM (HL-60(TB)): 134%
- growth at 10 µM (EKVX): 103%
- growth at 10 µM (KM12): 84.7%
- growth at 10 µM (CAKI-1): 100%
- growth at 10 µM (HT-29): 112%
- growth at 10 µM (MCF7): 100%
- growth at 10 µM (ACHN): 96.3%
- growth at 10 µM (NCI/ADR-RES): 113%
- growth at 10 µM (MDA-MB-468): 105%
- growth at 10 µM (UACC-62): 96.8%
- growth at 10 µM (LOX IMVI): 101%
- inhibition [1]: inactive
- growth at 10 µM (UO-31): 89.5%
- growth at 10 µM (SNB-75): 108%
